Entries after “also recorded” stand apart in the source; their conditions may differ.
Assays:
DnaK [1] = details: for kcat (ATP hydrolysis): single-turnover, constitutively stimulated state (k′ = kcat); for rate of ATP hydrolysis, basal: buffer A pH 7.5, single-turnover; for ATP hydrolysis (in words): intrinsic / low peptide concentration, compared with WT
DnaK [2] = details: from d with KD^0S 1.73 μM; 20°C
W102 of DnaK = assay: Tryptophan fluorescence assay; format: biochemical, Escherichia coli; details: for wavelength of maximal W102 fluorescence: 1 μM DnaK, buffer A pH 7.5, ~25°C, excitation 290 nm; for W102 fluorescence of D148 mutants (in words): ATP and ADP, compared with wild-type levels
In short: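 Protein: full-length DnaK with C-terminal His6, expressed in BB205 and purified by HisTrap then HiTrap Q. Protein (1 μM final) preincubated 2 min with 2 mM ATP or ADP in buffer A (25 mM Hepes-KOH pH 7.5, 100 mM KCl, 10 mM Mg(OAc)2). Emission 300–400 nm recorded at ~25°C. Spectra normalised to ADP peak = 1.0. ATP-versus-ADP peak-wavelength shift compared.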

[3] = system: yeast Ssa1 and E. coli DnaK; details: heat shock; ref Liu & Hendrickson, 2007; cited from earlier work
DnaK [4] = details: from biochemical assays of this paper
[5] = system: dnaK deletion strain BB205 E. coli cells; assay: Cell viability tests; format: cell-based, Escherichia coli; details: growth on LB agar at elevated temperature (37°C to 40°C), 20 μM IPTG
In short: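 DnaK-dependence test: pBB46 plasmids (ampR) carrying mutant dnaK transformed into BB205 (camR kanR). Fresh overnight culture from each fresh transformation, serially diluted, spotted on LB with 50 μg/ml ampicillin, 25 μg/ml kanamycin, 25 μg/ml chloramphenicol, 20 μM IPTG. Grown overnight at 37°C to 40°C, with control plates at 30°C. Viability scored from growth.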

Substance: WT∷NR: DnaK (residues 1–609) fused through a flexible linker to the NRLLLTG heptapeptide
- kcat (ATP hydrolysis) (DnaK [1]; 20°C): 0.00455 ± 0.00013 s⁻¹
- KeqS = [R] / [S] (DnaK [2]): 0

Substance: WT DnaK: full-length wild-type E. coli Hsp70 DnaK
- rate of ATP hydrolysis, basal (DnaK [1]; basal, 20°C): 0.012 min⁻¹
- wavelength of maximal W102 fluorescence (W102 of DnaK; 2 mM ADP): 342 nm
- wavelength of maximal W102 fluorescence (W102 of DnaK; 2 mM ATP): 335 nm
- W102 fluorescence change (in words) (W102 of DnaK; ATP as compared with ADP): quenched and blue shifted

Substance: I160D
- ATP hydrolysis (in words) (DnaK [1]): constitutively high ATPase activities
- phenotype of mutants (in words) [3]: profoundly defective

Substance: D148I
- W102 fluorescence of D148 mutants (in words) (W102 of DnaK): quenched and blue-shifted to beyond wild-type levels
- allosteric state phenotype (in words) (DnaK [4]): exclusive stabilization of the restraining R-state alternative
- chaperone activity / cell viability (in words) [5]: destroy chaperone activity

Substance: N170D
- rate of ATP hydrolysis, basal (DnaK [1]; basal, 20°C): 0.37 min⁻¹
- enhancement of basal ATP hydrolysis over WT (DnaK [1]; basal, 20°C, versus WT): 31 fold
- phenotype of mutants (in words) [3]: profoundly defective

Substance: V389D
- phenotype of mutants (in words) [3]: profoundly defective

Substance: D148V
- W102 fluorescence of D148 mutants (in words) (W102 of DnaK): quenched and blue-shifted to beyond wild-type levels

Substance: I483D
- kcat (ATP hydrolysis) (DnaK [1]; 20°C): 0.00452 ± 0.000183 s⁻¹
- ATP hydrolysis (in words) (DnaK [1]): constitutively high ATPase activities
- phenotype of mutants (in words) [3]: profoundly defective
- KeqS = [R] / [S] (DnaK [2]): 0
- chaperone activity / cell viability (in words) [5]: negligible chaperone activity; also recorded: destroy chaperone activity
